# pIC50: −log10 of the molar value.
# Tests used:
# [1] = biological target: Serine/threonine-protein kinase B-raf (Homo sapiens) (UniProt P15056); experiment: Inhibition of BRAF (unknown origin) at 1 uM relative to control
# [2] = biological target: Receptor tyrosine-protein kinase erbB-2 (Homo sapiens) (UniProt P04626); experiment: Inhibition of ERBB2 (HER2) (unknown origin) at 1 uM relative to control
# [3] = biological target: CDK2/Cyclin A2 (Homo sapiens) (UniProt P24941+P20248); experiment: Inhibition of CDK2/cyclin A (unknown origin) at 1 uM relative to control; assay type: protein-complex assay
# [4] = biological target: Rho-associated protein kinase 2 (Homo sapiens) (UniProt O75116); experiment: Inhibition of ROCK2 (unknown origin) at 1 uM relative to control
# [5] = biological target: Platelet-derived growth factor receptor alpha (Homo sapiens) (UniProt P16234); experiment: Inhibition of PDGFRA (unknown origin) at 1 uM relative to control
# [6] = AUC (0 to infinity) in Sprague-Dawley rat at 10 mg/kg, po administered via gavage by LC-MS/MS analysis; assay type: ADME, organism-based; design: dose 10 mg/kg, route oral, time infinity; details: in vivo
# [7] = biological target: Insulin receptor (Homo sapiens) (UniProt P06213); experiment: Inhibition of INSR (unknown origin) at 1 uM relative to control
# NCI-H1975 [8] = experiment: In vivo anti tumor activity against human NCI-H1975 cells xenografted in nude C.B-17 SCID mouse model assessed as tumor volume at 5 mg/kg, ig for 18 days measured twice a week (reference value: 948.05 mm3); assay type: functional
# [9] = biological target: Tyrosine-protein kinase Fyn (Homo sapiens) (UniProt P06241); experiment: Inhibition of FYN (unknown origin) at 1 uM relative to control
# NCI-H1975 [10] = experiment: In vivo anti tumor activity against human NCI-H1975 cells xenografted in nude C.B-17 SCID mouse model assessed as relative tumor volume at 5 mg/kg, ig for 18 days measured twice a week relative to control; assay type: functional
# Outline: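 C.B-17 SCID mice received s.c. inoculation of 5 × 10^6 H1975 cells. At 100-150 mm3 they were randomized (n = 9 per group) and dosed intragastrically once daily for 18 days, with PBS as the control. Tumors were measured by caliper twice weekly, with V = length × width²/2. RTV = V/V0, and T/C% = treated mean RTV / control mean RTV × 100.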
# [11] = biological target: Proto-oncogene tyrosine-protein kinase Src (Homo sapiens) (UniProt P12931); experiment: Inhibition of SRC (unknown origin) at 1 uM relative to control
# [12] = MRT in Sprague-Dawley rat at 1 mg/kg, iv by LC-MS/MS analysis; assay type: ADME, organism-based; details: in vivo
# Outline: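 Male Sprague-Dawley rats (200-240 g) received 1 mg/kg by tail-vein injection in 2% DMSO, 20% PEG400 and 78% buffered saline, or 10 mg/kg by oral gavage in 0.5% methylcellulose. Orbital sinus blood was drawn into heparinized tubes at 2, 5, 15 and 30 min and at 1, 2, 4, 8, 12 and 24 h, then centrifuged. Plasma was measured by LC/MS/MS in SRM mode, with non-compartmental analysis.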
# [13] = biological target: Tyrosine-protein kinase Tec (Homo sapiens) (UniProt P42680); experiment: Inhibition of TEC (unknown origin) at 1 uM relative to control
# [14] = biological target: ALK tyrosine kinase receptor (Homo sapiens) (UniProt Q9UM73); experiment: Inhibition of ALK (unknown origin) at 1 uM relative to control
# Sequence of ALK tyrosine kinase receptor (Homo sapiens) (Q9UM73 19-1620 limits assumed): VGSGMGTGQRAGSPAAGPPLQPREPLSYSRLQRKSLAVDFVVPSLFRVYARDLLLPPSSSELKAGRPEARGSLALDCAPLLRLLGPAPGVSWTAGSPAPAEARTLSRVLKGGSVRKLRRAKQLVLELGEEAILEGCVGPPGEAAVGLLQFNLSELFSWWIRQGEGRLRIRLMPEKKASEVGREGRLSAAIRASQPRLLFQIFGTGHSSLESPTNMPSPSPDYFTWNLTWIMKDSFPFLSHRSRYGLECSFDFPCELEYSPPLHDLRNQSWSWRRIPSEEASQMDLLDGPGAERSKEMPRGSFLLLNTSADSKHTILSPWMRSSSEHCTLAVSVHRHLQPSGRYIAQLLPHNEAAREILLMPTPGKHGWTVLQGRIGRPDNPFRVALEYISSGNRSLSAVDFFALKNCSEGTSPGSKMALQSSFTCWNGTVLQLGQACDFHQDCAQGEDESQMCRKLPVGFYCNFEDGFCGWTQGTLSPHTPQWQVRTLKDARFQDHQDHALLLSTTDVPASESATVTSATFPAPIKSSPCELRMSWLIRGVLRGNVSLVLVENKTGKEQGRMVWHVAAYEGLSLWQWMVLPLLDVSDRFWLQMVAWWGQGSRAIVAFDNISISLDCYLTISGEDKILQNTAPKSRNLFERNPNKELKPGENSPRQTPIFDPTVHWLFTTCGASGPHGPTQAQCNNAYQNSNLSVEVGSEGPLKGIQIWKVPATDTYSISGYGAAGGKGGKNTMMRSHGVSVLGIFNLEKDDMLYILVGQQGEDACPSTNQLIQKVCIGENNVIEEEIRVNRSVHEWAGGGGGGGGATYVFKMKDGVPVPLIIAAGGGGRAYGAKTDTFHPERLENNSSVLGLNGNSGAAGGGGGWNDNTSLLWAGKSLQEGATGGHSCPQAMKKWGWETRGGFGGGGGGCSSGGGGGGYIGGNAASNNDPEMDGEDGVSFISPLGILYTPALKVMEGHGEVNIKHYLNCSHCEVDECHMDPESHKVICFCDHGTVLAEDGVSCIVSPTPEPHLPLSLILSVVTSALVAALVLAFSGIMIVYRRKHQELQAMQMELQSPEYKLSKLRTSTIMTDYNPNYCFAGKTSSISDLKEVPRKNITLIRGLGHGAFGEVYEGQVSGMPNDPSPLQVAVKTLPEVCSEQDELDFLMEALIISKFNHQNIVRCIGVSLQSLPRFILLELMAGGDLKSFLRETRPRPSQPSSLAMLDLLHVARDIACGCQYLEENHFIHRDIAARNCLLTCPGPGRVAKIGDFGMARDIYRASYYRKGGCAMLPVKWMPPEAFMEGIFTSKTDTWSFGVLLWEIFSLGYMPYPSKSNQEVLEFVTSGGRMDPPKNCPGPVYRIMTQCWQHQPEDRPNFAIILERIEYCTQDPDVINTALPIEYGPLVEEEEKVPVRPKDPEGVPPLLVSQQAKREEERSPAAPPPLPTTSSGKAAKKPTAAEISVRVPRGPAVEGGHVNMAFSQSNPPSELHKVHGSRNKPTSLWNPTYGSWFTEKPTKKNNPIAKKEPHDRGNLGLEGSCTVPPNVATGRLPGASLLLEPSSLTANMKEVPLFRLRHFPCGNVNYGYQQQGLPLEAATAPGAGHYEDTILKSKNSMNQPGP
# [15] = biological target: Epidermal growth factor receptor (Homo sapiens, UniProt P00533, L858R); experiment: Inhibition of human recombinant cytoplasmic GST-tagged EGFR L858R mutant expressed in baculovirus using TK-substrate-biotin preincubated for 15 mins followed by substrate addition measured after 60 mins by FRET-based Z'-Lyte assay
# Sequence of Epidermal growth factor receptor (P00533 25-1210 L858R limits assumed): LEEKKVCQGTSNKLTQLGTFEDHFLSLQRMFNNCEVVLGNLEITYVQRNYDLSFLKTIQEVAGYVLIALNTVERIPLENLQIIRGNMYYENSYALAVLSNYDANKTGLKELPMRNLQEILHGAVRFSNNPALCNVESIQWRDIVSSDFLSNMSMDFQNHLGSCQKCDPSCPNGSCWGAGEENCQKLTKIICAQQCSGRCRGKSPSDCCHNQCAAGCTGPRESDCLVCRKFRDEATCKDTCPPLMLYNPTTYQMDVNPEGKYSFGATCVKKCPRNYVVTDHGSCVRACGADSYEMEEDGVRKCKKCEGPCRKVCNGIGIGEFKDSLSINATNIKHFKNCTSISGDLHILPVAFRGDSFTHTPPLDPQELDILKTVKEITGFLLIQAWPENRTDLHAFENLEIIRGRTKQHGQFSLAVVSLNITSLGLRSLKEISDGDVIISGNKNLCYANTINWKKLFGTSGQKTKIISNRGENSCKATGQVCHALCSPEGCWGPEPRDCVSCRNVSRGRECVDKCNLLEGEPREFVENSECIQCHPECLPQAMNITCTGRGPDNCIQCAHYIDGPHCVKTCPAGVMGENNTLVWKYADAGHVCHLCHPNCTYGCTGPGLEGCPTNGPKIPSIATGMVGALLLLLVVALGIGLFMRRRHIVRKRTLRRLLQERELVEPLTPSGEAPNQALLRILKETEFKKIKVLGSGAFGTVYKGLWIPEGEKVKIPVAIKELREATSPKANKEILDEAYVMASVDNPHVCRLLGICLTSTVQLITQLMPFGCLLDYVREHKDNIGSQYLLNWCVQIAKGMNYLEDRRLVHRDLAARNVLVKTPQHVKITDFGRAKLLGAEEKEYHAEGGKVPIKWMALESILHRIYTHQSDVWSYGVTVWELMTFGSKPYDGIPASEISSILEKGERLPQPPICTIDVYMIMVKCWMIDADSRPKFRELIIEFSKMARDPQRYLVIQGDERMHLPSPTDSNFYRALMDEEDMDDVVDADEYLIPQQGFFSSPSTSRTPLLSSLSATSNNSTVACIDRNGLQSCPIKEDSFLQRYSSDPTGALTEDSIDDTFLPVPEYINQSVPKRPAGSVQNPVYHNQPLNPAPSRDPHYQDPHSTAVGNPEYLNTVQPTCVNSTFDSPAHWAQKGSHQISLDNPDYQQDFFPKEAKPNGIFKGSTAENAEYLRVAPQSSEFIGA
# [16] = biological target: Tyrosine-protein kinase ABL1 (Homo sapiens) (UniProt P00519); experiment: Inhibition of ABL1 (unknown origin) at 1 uM relative to control
# Sequence of Tyrosine-protein kinase ABL1 (Homo sapiens) (P00519 whole entry): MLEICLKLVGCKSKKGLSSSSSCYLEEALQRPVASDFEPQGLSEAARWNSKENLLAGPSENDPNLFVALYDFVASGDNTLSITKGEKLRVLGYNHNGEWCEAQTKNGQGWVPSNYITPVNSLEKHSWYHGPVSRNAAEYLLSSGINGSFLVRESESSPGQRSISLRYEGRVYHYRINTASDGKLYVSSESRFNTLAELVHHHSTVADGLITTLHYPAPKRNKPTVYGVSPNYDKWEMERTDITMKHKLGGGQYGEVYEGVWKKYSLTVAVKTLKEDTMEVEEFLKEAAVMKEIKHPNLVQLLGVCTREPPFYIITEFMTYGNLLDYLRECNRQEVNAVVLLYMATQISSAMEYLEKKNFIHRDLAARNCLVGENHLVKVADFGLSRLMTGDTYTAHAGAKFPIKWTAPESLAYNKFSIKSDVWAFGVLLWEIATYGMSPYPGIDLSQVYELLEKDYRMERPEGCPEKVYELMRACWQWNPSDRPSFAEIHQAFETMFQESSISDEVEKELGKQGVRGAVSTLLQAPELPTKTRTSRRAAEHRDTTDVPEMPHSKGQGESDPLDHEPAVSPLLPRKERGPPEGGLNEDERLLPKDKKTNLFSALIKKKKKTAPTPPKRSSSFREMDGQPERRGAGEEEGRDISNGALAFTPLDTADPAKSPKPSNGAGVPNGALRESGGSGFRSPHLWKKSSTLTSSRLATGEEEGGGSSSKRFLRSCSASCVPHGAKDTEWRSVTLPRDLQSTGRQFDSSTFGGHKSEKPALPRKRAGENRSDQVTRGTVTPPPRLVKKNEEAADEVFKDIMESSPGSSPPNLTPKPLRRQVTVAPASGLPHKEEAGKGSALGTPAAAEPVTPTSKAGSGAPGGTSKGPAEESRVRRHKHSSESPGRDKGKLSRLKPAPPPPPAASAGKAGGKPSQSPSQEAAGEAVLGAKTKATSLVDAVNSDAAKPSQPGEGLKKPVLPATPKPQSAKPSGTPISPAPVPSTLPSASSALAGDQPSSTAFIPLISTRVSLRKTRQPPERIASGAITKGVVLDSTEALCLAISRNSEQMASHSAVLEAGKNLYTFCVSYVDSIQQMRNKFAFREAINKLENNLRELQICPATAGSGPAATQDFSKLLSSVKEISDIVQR
# [17] = biological target: Ephrin type-B receptor 2 (Homo sapiens) (UniProt P29323); experiment: Inhibition of EPHB2 (unknown origin) at 1 uM relative to control
# [18] = Intrinsic clearance in mouse liver microsomes; assay type: ADME, microsome; details: read-out: CLH
# [19] = biological target: Non-receptor tyrosine-protein kinase TYK2 (Homo sapiens) (UniProt P29597); experiment: Inhibition of TYK2 (unknown origin) at 1 uM relative to control
# Sequence of Non-receptor tyrosine-protein kinase TYK2 (Homo sapiens) (P29597 whole entry): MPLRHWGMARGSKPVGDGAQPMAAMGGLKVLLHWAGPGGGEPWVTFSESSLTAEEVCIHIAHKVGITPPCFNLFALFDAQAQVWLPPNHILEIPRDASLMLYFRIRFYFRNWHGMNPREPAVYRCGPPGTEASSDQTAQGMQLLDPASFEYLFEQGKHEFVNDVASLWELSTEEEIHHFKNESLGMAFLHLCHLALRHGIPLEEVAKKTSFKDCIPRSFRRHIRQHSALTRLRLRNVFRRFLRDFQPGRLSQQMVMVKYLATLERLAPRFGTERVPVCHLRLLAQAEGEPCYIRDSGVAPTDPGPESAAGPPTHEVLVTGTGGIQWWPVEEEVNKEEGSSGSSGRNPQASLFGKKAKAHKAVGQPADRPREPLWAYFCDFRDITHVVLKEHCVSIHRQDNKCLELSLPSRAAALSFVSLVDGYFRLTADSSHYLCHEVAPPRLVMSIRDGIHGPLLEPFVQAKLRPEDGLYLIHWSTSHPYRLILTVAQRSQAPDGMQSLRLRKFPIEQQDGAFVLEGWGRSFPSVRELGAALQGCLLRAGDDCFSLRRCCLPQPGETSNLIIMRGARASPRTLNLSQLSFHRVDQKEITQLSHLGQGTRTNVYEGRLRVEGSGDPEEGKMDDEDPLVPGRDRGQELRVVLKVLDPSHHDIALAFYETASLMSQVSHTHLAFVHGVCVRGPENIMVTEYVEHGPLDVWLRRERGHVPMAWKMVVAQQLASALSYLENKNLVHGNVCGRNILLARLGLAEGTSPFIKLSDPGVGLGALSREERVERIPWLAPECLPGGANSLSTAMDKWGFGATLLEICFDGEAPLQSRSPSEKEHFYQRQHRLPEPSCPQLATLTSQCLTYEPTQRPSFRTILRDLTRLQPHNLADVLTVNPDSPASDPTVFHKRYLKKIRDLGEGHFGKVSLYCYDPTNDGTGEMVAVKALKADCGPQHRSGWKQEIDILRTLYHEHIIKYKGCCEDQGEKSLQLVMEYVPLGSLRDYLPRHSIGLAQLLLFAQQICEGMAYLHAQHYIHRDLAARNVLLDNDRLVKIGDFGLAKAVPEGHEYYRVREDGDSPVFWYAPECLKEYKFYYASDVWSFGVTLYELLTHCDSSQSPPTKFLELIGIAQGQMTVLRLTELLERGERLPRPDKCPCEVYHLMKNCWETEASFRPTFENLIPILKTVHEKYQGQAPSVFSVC
# [20] = biological target: Protein kinase C beta type (Homo sapiens) (UniProt P05771); experiment: Inhibition of PRKCB1 (unknown origin) at 1 uM relative to control
# [21] = biological target: Insulin receptor-related protein (Homo sapiens) (UniProt P14616); experiment: Inhibition of INSRR (unknown origin) at 1 uM relative to control
# Homo sapiens = species on record: Homo sapiens; experiment: Inhibition of 746 to 750 truncated EGFR (unknown origin) at 1 uM relative to control
# [22] = biological target: Focal adhesion kinase 1 (Homo sapiens) (UniProt Q05397); experiment: Inhibition of PTK2 (unknown origin) at 1 uM relative to control
# [23] = biological target: Cyclin-dependent kinase 5/CDK5 activator 1 (Homo sapiens) (UniProt Q00535+Q15078); experiment: Inhibition of CDK5/p35 (unknown origin) at 1 uM relative to control; assay type: protein-complex assay
# HCC827 = experiment: Antiproliferative activity against human HCC827 cells harboring EGFR E746-A750 deletion mutant; assay type: functional, cell-based
# [24] = biological target: Tyrosine-protein kinase Blk (Homo sapiens) (UniProt P51451); experiment: Inhibition of BLK (unknown origin) at 1 uM relative to control
# [25] = biological target: Serine/threonine-protein kinase Chk1 (Homo sapiens) (UniProt O14757); experiment: Inhibition of CHEK1 (unknown origin) at 1 uM relative to control
# NCI-H1975 [26] = experiment: In vivo anti tumor activity against human NCI-H1975 cells xenografted in nude C.B-17 SCID mouse model assessed as tumor growth inhibition at 10 mg/kg, ig for 18 days measured twice a week relative to control; assay type: functional; details: NCI-H1975, po, 432 h, read-out: TGI
# Outline: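 H1975 s.c. xenografts (5 × 10^6 cells) were grown in C.B-17 SCID mice and randomized at 100-150 mm3 (n = 9). Mice were dosed intragastrically once daily for 18 days against a PBS control. TGI% = (TWcontrol − TWtreatment)/TWcontrol × 100, where TW is the mean tumor weight on day 18.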
# [27] = Half life in Sprague-Dawley rat at 10 mg/kg, po administered via gavage by LC-MS/MS analysis; assay type: ADME, organism-based; details: in vivo
# Outline: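 Male Sprague-Dawley rats (200-240 g) were dosed either by tail vein at 1 mg/kg in 2% DMSO/20% PEG400/78% buffered saline or by oral gavage at 10 mg/kg in 0.5% methylcellulose. Blood was drawn by orbital sinus puncture at 2 min to 24 h into heparin, and plasma was analysed by LC/MS/MS in SRM mode. Parameters came from non-compartmental analysis.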
# [28] = biological target: Testis-specific serine/threonine-protein kinase 1 (Homo sapiens) (UniProt Q9BXA7); experiment: Inhibition of STK22D (unknown origin) at 1 uM relative to control
# [29] = biological target: Vascular endothelial growth factor receptor 2 (Homo sapiens) (UniProt P35968); experiment: Inhibition of KDR (unknown origin) at 1 uM relative to control
structure (smiles),measurement,setting,value
C=CC(=O)Nc1cc(Nc2nccc(-c3cn4c5c(cccc35)CCC4)n2)c(OC)cc1N(C)CCN(C)C,inhibition,[1],20%
same,inhibition,[2],87%
same,inhibition,[3],7%
same,inhibition,[4],0%
same,inhibition,[5],13%
same,AUC(0-inf),[6],1020 ng·h/mL
same,inhibition,[7],36%
same,Activity,NCI-H1975 [8],527.78 mm3
same,inhibition,[9],7%
same,T/C,NCI-H1975 [10],56.4%
same,inhibition,[11],16%
same,MRT,[12],4.7 h
same,inhibition,[13],52%
same,inhibition,[14],84%
same,pIC50,[15],8.22 to 8.28
same,inhibition,[16],-2%
same,inhibition,[17],6%
same,CLint scaled,[18],457 mL/min/kg
same,inhibition,[19],14%
same,inhibition,[20],2%
same,inhibition,[21],39%
same,inhibition,Homo sapiens,110%
same,inhibition,[22],73%
same,inhibition,[23],1%
same,pIC50,HCC827,6.96
same,inhibition,[24],85%
same,inhibition,[25],-6%
same,inhibition in vivo at 10 mg/kg,NCI-H1975 [26],83.5%
same,half-life,[27],4.1 h
same,inhibition,[28],72%
same,inhibition,[29],37%

# Source: ChEMBL document CHEMBL4052618, “Design, synthesis, SAR discussion, in vitro and in vivo evaluation of novel selective EGFR modulator to inhibit L858R/T790M double mutants” (Eur J Med Chem, 2017)
